# Only a selection was taken, and hits are over-represented in it overall.
# p-CIP stab down = lowers stability of the mouse p/CIP coactivator protein; Q05BA5; F442A p/CIP-EGFP cells, EGFP fluorescence, 16 h; decrease of EGFP signal, % at 10 µM; hit rate 0.01% among 290,000; AID 1984;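 active means EGFP signal decrease of at least 30% at 10 µM or well 3 SD below plate mean, unless failing retest; inactive means the rest, including hits failing retest or dose response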
# ABCB6 inh 2 = blocks the human ABCB6 transporter; K562-ABCB6 porphyrin accumulation, flow cytometry, 1 h; stronger effect = lower value; fluorescence ratio to DMSO, % at 10 µM; hit rate 0.19% among 360,000; AID 602162;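 active means fluorescence ratio to DMSO below 75%, the collection mean minus 3 SD; inconclusive means too few cells collected in the well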;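 further: signal is porphyrin accumulated inside mitochondria; lower ratio means ABCB6 inhibition with less porphyrin fluorescence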
# Dynein cargo inh = dynein cargo transport inhibition | 3617.4 mouse cells, GR-EGFP nuclear translocation imaging; test concentration mostly 20 µM; stimulated with dexamethasone, 1 µM; stronger effect = lower value | z-score, hits read low | hit rate 0.47% among 220,000;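 active means plate z-score of nuclear minus cytoplasmic receptor signal below a set negative limit, without overly bright fluorescence or cell loss, cut at about -3.5 in these data, passing the limit was not always enough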;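 further: z-score of nuclear minus cytoplasmic ring GR-EGFP intensity difference per well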
#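 Buffer or medium: tetracycline-free induction medium containing charcoal-stripped FBS / Reagent: dexamethasone agonist, 1.0 µM final, for 30 min / Technique: automated 10x imaging of fixed Hoechst-stained cells / Times: induction 48 h, compound 1 h, agonist 30 min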
# Cl transport mod = modulators of human KCC2 chloride dependent transport. KCC2 cells, thallium flux FluoZin-2 fluorescence. hit rate 2.2% among 190,000. Q9H2X9. B-score of Tl+ flux slope (higher = more flux/activation; lower = inhibition) at 10 µM;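 active means thallium flux slope and its plate-corrected score both differing from the plate sample mean at a set confidence after two filtering rounds, in either direction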;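 further: slope of fluorescence scaled to starting intensity during 10 to 20 s after thallium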
# V-ATPase pH = alters yeast V-ATPase proton transport; S. cerevisiae, pHLuorin cytosolic pH fluorescence; response, % at 10 µM; AID 504577; hit rate 0.37% among 350,000; in the data active means response mostly above about 7.3%, no sharp cut-off; inactive means mostly below about 5.4%; further: actives read high
# KCC2 sec1 = KCC2 (human) modulation, secondary assay; hit rate 15% among 3,700; HEK293-KCC2, thallium flux, FluoZin2 fluorescence; stronger effect = higher value; shares compounds with Cl transport mod; AID 1713; normalised thallium flux (F/F0 slope) at 10 µM;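 active means thallium flux slope above the same plate's solvent-only control mean plus 3 SD; inconclusive means the two replicate wells disagree; inactive means no significant difference from solvent-only control wells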
# KCC2 bumet counter = thallium flux persisting under bumetanide in KCC2 cells, counter-screen secondary assay; HEK293-KCC2 + bumetanide/ouabain, thallium flux FluoZin2; stronger effect = higher value; AID 1714; hit rate 49% among 3,700; normalized thallium flux at 10 µM; shares compounds with Cl transport mod;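 active means thallium entry rate above the same plate's blocked-transporter control wells by more than 3 SD; inconclusive means the two repeat wells disagree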;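 further: raw slope of fluorescence over initial fluorescence between 10 and 20 s after thallium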
# KCC2 sec2 = confirmation of human KCC2 transport modulators; shares compounds with Cl transport mod; HEK293-KCC2, thallium flux FluoZin2 fluorescence; actives lie on both sides; F/F0 rise rate, 10–20 s post-thallium; normalized thallium flux at 10 µM; hit rate 23% among 3,700; AID 1715;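 active means thallium flux slope more than 3 SD above or below the plate's solvent-only control mean, mostly below; inconclusive means the two repeat wells disagreed; inactive means no significant shift from solvent-only controls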
# HEK counter1 = parental HEK flux effect, counter-screen; hit rate 46% among 3,700; thallium flux rate (normalised fluorescence) at 10 µM; shares compounds with Cl transport mod; HEK293 parental cells, thallium flux FluoZin2, ouabain; baseline-ratio fluorescence slope, 10–20 s after thallium; AID 1716;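 active means thallium flux rate significantly above the same plate's solvent-only control wells, beyond their mean plus 3 SD; inconclusive means the two replicate wells gave conflicting results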
# KCC2 ouabain = modulates human KCC2 on retest with ouabain | shares compounds with Cl transport mod | raw Tl+ flux slope (below DMSO = inhibition, above = activation) at 10 µM | HEK293-KCC2, thallium flux FluoZin2 fluorescence; bidirectional: low = inhibitor, high = activator | AID 1717 | hit rate 48% among 3,700;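 active means thallium flux slope beyond 3 SD from same-plate DMSO control mean in most replicates, usually higher, sometimes lower; inconclusive means repeat tests gave conflicting results; inactive means no significant difference from controls in most replicates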;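 further: slope of initial-normalized fluorescence between seconds 10 and 20 after thallium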
# HEK293 Tl flux2 = acts in parental HEK cells, second KCC2 counter-screen | AID 1718 | hit rate 33% among 3,700 | thallium flux slope at 10 µM | HEK293 parental, thallium flux FluoZin-2 fluorescence slope | shares compounds with Cl transport mod;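 active means thallium flux slope above the same plate's solvent-control mean plus 3 SD in both duplicate wells; inconclusive means duplicate wells that disagreed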;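 further: run without ouabain in cells lacking the KCC2 cotransporter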
# Hits are given with their value; 0 = inactive; ? = inconclusive; - = not tested or not shown.
SMILES,p-CIP stab down,ABCB6 inh 2,Dynein cargo inh,Cl transport mod,V-ATPase pH,KCC2 sec1,KCC2 bumet counter,KCC2 sec2,HEK counter1,KCC2 ouabain,HEK293 Tl flux2
Cc1cc(C)nc(N2CCCC(C(=O)NC(C)CCc3ccco3)C2)n1 (stereo not given),0,0,0,-,0,0,0,0,0,0,0
Cc1nc(Nc2ccc(Cl)cc2Cl)sc1C(=O)Nc1ccccc1,0,0,0,3.7,0,0,0,0,0,0,0
CCOC(=O)/C(C)=N/NC(=O)c1cccc([N+](=O)[O-])c1,0,0,0,31.7,0,0,0.0263,0.0398,0.0273,0.0344,0.0224
CCOc1ccc(OCC)c(NC(=O)c2nnn(CC(=O)Nc3cc(C)cc(C)c3)c2N)c1,0,0,-,-,0,-,-,-,-,-,-
Cc1ccsc1/C=N/n1c(C2CCCCC2)n[nH]c1=S,0,0,0,0,0,-,-,-,-,-,-
O=C(Cc1csc(Nc2nc(=S)[nH]c3ccccc23)n1)N1CCN(c2cccc(C(F)(F)F)c2)CC1,0,0,0,12,0,0,0.014,0,0.022,0.027,0.018
O=P(CCN1CCCCC1)(c1ccccc1)c1ccccc1,0,0,0,-17,0,0,0,0,0,0,0
COC(=O)C1=C(C)N(C)C(=O)NC1c1cc2c(cc1[N+](=O)[O-])OCO2 (stereo not given),0,0,0,0,0,-,-,-,-,-,-
COc1ccc(S(=O)(=O)Nc2ccccn2)cc1,0,0,-,-,0,-,-,-,-,-,-
O=C(OCc1ccccn1)c1ccc(COc2ccccc2Cl)o1,0,0,0,-5.95,0,0,0,0.0253,0,0.0133,0
CCn1c(SCC(=O)NC2CCCC2)nc2c(c1=O)SCC2,-,0,-,-,0,-,-,-,-,-,-
Cc1ccc(NC(=O)C(=O)Nc2ccccn2)cc1,0,0,0,0,0,-,-,-,-,-,-
c1ccc(CC2CCN(c3nnnn3-c3ccccc3)CC2)cc1,0,0,0,-,0,0,0,0,?,0.0163,0
CSc1sc(-c2n[nH]c(=S)n2C)c2c1C=CCC2,0,0,0,4.3,0,0,0.015,0,0.0093,?,?
Cc1ccc(C(O)c2ncc(-c3ccccc3)[nH]2)c(C)c1 (stereo not given),-,0,-,-,-,-,-,-,-,-,-
O=C(Cn1c(=O)c2cccn2c2ccccc21)NCCc1ccccc1,0,0,-,-,0,-,-,-,-,-,-
O=C(N/N=C/c1ccc(Br)o1)c1cc([N+](=O)[O-])cc([N+](=O)[O-])c1,0,0,0,12,0,?,0.024,0,0.0098,0.026,?
O=C(N/N=C/c1ccccn1)c1cc(-c2ccc(Br)cc2)nc2ccccc12,0,0,0,9.4,0,0,0.025,0,?,?,?
COc1ccc(NC(=O)C2(C)CCCN(C(C)=O)C2)cc1F (stereo not given),-,0,-,-,-,-,-,-,-,-,-
Cc1ccc(SCC(=O)N2CCN(c3ccccn3)CC2)cc1,0,0,0,0,0,-,-,-,-,-,-
CCn1ncc(Br)c1C(=O)Nc1ccc(C(=O)OC(C)C)cc1,0,0,0,5.25,0,0,0,0,0,0,0
COc1cc(CCC(=O)OCC(=O)NCCc2ccc(S(N)(=O)=O)cc2)cc(OC)c1OC,-,0,-,-,0,-,-,-,-,-,-
CCn1c(SCc2nc3ccccc3s2)nnc1-c1ccccc1,0,0,0,0,0,-,-,-,-,-,-
CCCN(CCC)S(=O)(=O)c1ccc(C(=O)Nc2nnc(-c3cc(OC)cc(OC)c3)o2)cc1,0,0,0,10,0,0,0.021,0,?,0.029,0
CN(C)S(=O)(=O)c1ccc(C(=O)Nc2ccccc2C(=O)O)cc1,0,0,0,-4.1,0,0,0,0,0,0,?
SMILES,p-CIP stab down,ABCB6 inh 2,Dynein cargo inh,Cl transport mod,V-ATPase pH,KCC2 sec1,KCC2 bumet counter,KCC2 sec2,HEK counter1,KCC2 ouabain,HEK293 Tl flux2
CCc1[nH]c(=S)c(C#N)c2c1CCCC2,0,0,0,16,0,0,0.014,0,0.017,?,0.014
O=C(NCCN1CCC(n2c(=O)[nH]c3ccccc32)CC1)c1ccc(C(F)(F)F)cc1C(F)(F)F,-,0,-,-,-,-,-,-,-,-,-
CN(C)c1ccc(CC(=O)N2CCCC(c3cc(C(=O)Nc4ccc(F)c(Cl)c4)no3)C2)cc1 (stereo not given),-,0,-,-,-,-,-,-,-,-,-
Cc1cc(C)c(NC(=O)NC(=O)c2ccc(F)cc2)c(C)n1,0,0,0,0,0,-,-,-,-,-,-
O=C(O)CCn1c(SCc2ccccc2)nc2ccccc21,0,0,0,-4.16,0,0,0,0,0,0.0149,0
NC(=S)N=Nc1c(O)[nH]c2c(Br)cc(Br)cc12,0,0,0,25,0,0,0.027,0.04,0.018,0.036,0.017
C=CCn1c(SCC(=O)Nc2cccc3ccccc23)nnc1-c1cnccn1,0,0,0,-3,0,0,?,0,0,0,0
CCNC(=O)C1(C)CCN(C(=O)c2cccc(C#N)c2)C1 (stereo not given),-,0,-,-,-,-,-,-,-,-,-
O=C1COc2ccc(S(=O)(=O)N3CCCC3)cc2N1,0,0,-,-,0,-,-,-,-,-,-
Cc1noc(C)c1S(=O)(=O)N(C)C[C@H]1Oc2c(NC(=O)Nc3ccc(C(F)(F)F)cc3)cccc2C(=O)N([C@H](C)CO)C[C@@H]1C,-,0,-,-,0,-,-,-,-,-,-
COC(=O)C1=C(C(=O)OC)C(c2cc(Cl)ccc2O)c2sc(=O)[nH]c2S1 (stereo not given),0,0,0,-4.4,0,0,0,?,?,0.014,?
CC(C)(C)C1CCc2sc(C(=O)NNC(=O)CCl)cc2C1 (stereo not given),0,0,0,3.3,0,0,0.017,0,0.017,?,0.014
CC(/C=N/n1c(-c2cc(C)[nH]n2)n[nH]c1=S)=C\c1ccco1,0,0,0,0,0,-,-,-,-,-,-
Fc1ccc(F)c(C2=NNC(=Nc3ccccc3F)SC2)c1,0,0,0,5.9,0,0,0.011,0,0.011,0.026,0.014
CNc1ccc(Br)cc(C(=O)/C=C/c2ccc(OC)cc2)c1=O,0,0,0,0,0,-,-,-,-,-,-
COc1ccc(CNn2c(-c3cccc(C)c3)nc3ccccc3c2=O)cc1OC,0,0,0,-,0,0,0,0,0,0,0
O=c1c(O)c(-c2ccc3c(c2)OCO3)oc2ccccc12,0,0,0,-,0,0.032,0.17,0.052,0.1,0.1,0.05

# Assay outcomes deposited in PubChem BioAssay by several laboratories.
